According to ChEMBL document CHEMBL3525946, “Species comparison of in vivo P-glycoprotein-mediated brain efflux using mdr1a-deficient rats and mice” (Drug Metab Dispos, 2012):

Key:
[1] = Percentage unbound in Sprague-Dawley rat brain at 1 uM after 5 hrs by equilibrium dialysis method; assay type: ADME, tissue-based
In short: (§1)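 Equilibrium dialysis (12-14 kDa membrane) of plasma or brain homogenate from naïve male Sprague-Dawley rats or Crl:NMRI(Han) mice. Donor side spiked to 1 µM final; receiver phosphate buffer pH 7.4; 37°C for 5 h. Buffer phase quantified by LC-MS. Brain fu corrected for homogenate dilution to intact tissue. Mean of two independent determinations.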

[2] = Total drug level in wild type Sprague-Dawley rat brain expressing Abcb1a at 9 mg/kg/day administered through continuous minipump treatment for 3 days by UPLC-MS analysis; assay type: ADME, organism-based; settings: other: continuous minipump, read-out: Drug uptake
In short: (§2)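 Drug was infused subcutaneously by osmotic minipump for 3 days to steady state, at 1 µl/h in mice and 10 µl/h in rats, with doses derived from body weight and delivery rate. Animals were decapitated. Plasma came from EDTA trunk blood spun at 5000 g for 10 min at 4 °C. Whole brain was homogenised 1:4 in 70% acetonitrile and the supernatant kept. Samples were protein-precipitated with internal standard and analysed by UPLC. n=3-5, mean ± SEM.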

[3] = Total drug level in wild type Crl:CF1 mouse brain expressing Abcb1a mutant at 6 mg/kg/day administered through continuous minipump treatment for 3 days by UPLC-MS analysis; assay type: ADME, organism-based; settings: other: continuous minipump, read-out: Drug uptake
In short: (§3)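 Subcutaneous osmotic minipump infusion for 3 days to steady state, implanted under isoflurane (rats 10 µl/h, mice 1 µl/h). Mdr1a-deficient (SD-Abcb1a knockout rats; Crl:CF1-Abcb1a mutant mice) and wild-type animals, n=3-5 per group. After decapitation, EDTA plasma and whole brain (homogenized 1:4 in 70% acetonitrile) were precipitated with internal standard. Parent and metabolites quantified by UPLC-MS. Mean ± SEM.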

[4] = Total plasma concentration in mdr1a-deficient rat at 9 mg/kg/day administered through continuous minipump treatment for 3 days by UPLC-MS analysis; assay type: ADME, organism-based; settings: other: continuous minipump; in short: as §2
[5] = Percentage unbound in Crl:NMRI(Han) mouse brain at 1 uM after 5 hrs by equilibrium dialysis method; assay type: ADME, tissue-based; in short: as §1
[6] = Total plasma concentration in wild type Crl:CF1 mouse expressing Abcb1a mutant at 6 mg/kg/day administered through continuous minipump treatment for 3 days by UPLC-MS analysis; assay type: ADME, organism-based; settings: other: continuous minipump; in short: as §3
[7] = Total plasma concentration in mdr1a-deficient mouse at 6 mg/kg/day administered through continuous minipump treatment for 3 days by UPLC-MS analysis; assay type: ADME, organism-based; settings: other: continuous minipump; in short: as §3
[8] = Percentage unbound in Sprague-Dawley rat plasma at 1 uM after 5 hrs by equilibrium dialysis method; assay type: ADME, cell-free; in short: as §1
[9] = Percentage unbound in Crl:NMRI(Han) mouse plasma at 1 uM after 5 hrs by equilibrium dialysis method; assay type: ADME, cell-free; in short: as §1
[10] = Total plasma concentration in wild type Sprague-Dawley rat expressing Abcb1a at 9 mg/kg/day administered through continuous minipump treatment for 3 days by UPLC-MS analysis; assay type: ADME, organism-based; settings: other: continuous minipump; in short: as §2
[11] = Total drug level in mdr1a-deficient rat brain at 9 mg/kg/day administered through continuous minipump treatment for 3 days by UPLC-MS analysis; assay type: ADME, organism-based; settings: other: continuous minipump, read-out: Drug uptake; in short: as §2
[12] = Total drug level in mdr1a-deficient mouse brain at 6 mg/kg/day administered through continuous minipump treatment for 3 days by UPLC-MS analysis; assay type: ADME, organism-based; settings: other: continuous minipump, read-out: Drug uptake; in short: as §3
[13] = Total drug level in wild type Sprague-Dawley rat brain expressing Abcb1a treated with venlafaxine at 9 mg/kg/day administered through continuous minipump treatment for 3 days by UPLC-MS analysis; assay type: ADME, organism-based; settings: other: continuous minipump, read-out: Drug uptake; in short: as §3
[14] = Total brain to plasma partition coefficient of the compound in mdr1a-deficient rat treated with venlafaxine at 9 mg/kg/day administered through continuous minipump treatment for 3 days; assay type: ADME, organism-based; settings: brain and plasma, other: continuous minipump
In short: (§4)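 Kp is total brain concentration divided by total plasma concentration at steady state. Measured after a 3-day subcutaneous osmotic minipump infusion in mdr1a-deficient or wild-type rats or mice, n=3-5. Concentrations determined by UPLC-MS in plasma and in whole-brain homogenate (70% acetonitrile). Mean ± SEM.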

[15] = Unbound brain to plasma partition coefficient of the compound in wild type Sprague-Dawley rat expressing Abcb1a treated with venlafaxine at 9 mg/kg/day administered through continuous minipump treatment for 3 days; assay type: ADME, organism-based; settings: other: continuous minipump, read-out: K(p,uu,brain)
In short: (§5)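 Kp,uu is (Cbrain,total × fu,brain)/(Cplasma,total × fu,plasma). Total concentrations were measured at steady state after a 3-day subcutaneous minipump infusion in knockout or wild-type animals. Species-matched free fractions came from 5 h, 37°C equilibrium dialysis at 1 µM in naïve plasma and brain homogenate.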

[16] = Total plasma concentration in mdr1a-deficient mouse treated with venlafaxine at 12 mg/kg/day administered through continuous minipump treatment for 3 days by UPLC-MS analysis; assay type: ADME, organism-based; settings: other: continuous minipump; in short: as §3
[17] = Unbound brain to plasma partition coefficient of the compound in mdr1a-deficient Sprague-Dawley rat treated with venlafaxine at 9 mg/kg/day administered through continuous minipump treatment for 3 days; assay type: ADME, organism-based; settings: other: continuous minipump, read-out: K(p,uu,brain); in short: as §5
[18] = Total drug level in wild type Crl:CF1 mouse brain expressing Abcb1a mutant treated with venlafaxine at 12 mg/kg/day administered through continuous minipump treatment for 3 days by UPLC-MS analysis; assay type: ADME, organism-based; settings: other: continuous minipump, read-out: Drug uptake; in short: as §3
[19] = Total brain to plasma partition coefficient of the compound in wild type Crl:CF1 mouse expressing Abcb1a mutant treated with venlafaxine at 12 mg/kg/day administered through continuous minipump treatment for 3 days; assay type: ADME, organism-based; settings: other: continuous minipump; in short: as §4
[20] = Total plasma concentration in mdr1a-deficient rat treated with venlafaxine at 9 mg/kg/day administered through continuous minipump treatment for 3 days by UPLC-MS analysis; assay type: ADME, organism-based; settings: other: continuous minipump; in short: as §3
[21] = Unbound brain to plasma partition coefficient of the compound in wild type Crl:CF1 mouse expressing Abcb1a mutant treated with venlafaxine at 12 mg/kg/day administered through continuous minipump treatment for 3 days; assay type: ADME, organism-based; settings: other: continuous minipump, read-out: K(p,uu,brain); in short: as §5
[22] = Total plasma concentration in wild type Crl:CF1 mouse expressing Abcb1a mutant treated with venlafaxine at 12 mg/kg/day administered through continuous minipump treatment for 3 days by UPLC-MS analysis; assay type: ADME, organism-based; settings: other: continuous minipump; in short: as §3
[23] = Total plasma concentration in wild type Sprague-Dawley rat expressing Abcb1a treated with venlafaxine at 9 mg/kg/day administered through continuous minipump treatment for 3 days by UPLC-MS analysis; assay type: ADME, organism-based; settings: other: continuous minipump; in short: as §3
[24] = Unbound brain to plasma partition coefficient of the compound in mdr1a-deficient mouse treated with venlafaxine at 12 mg/kg/day administered through continuous minipump treatment for 3 days; assay type: ADME, organism-based; settings: other: continuous minipump, read-out: K(p,uu,brain); in short: as §5
[25] = Total drug level in mdr1a-deficient rat brain treated with venlafaxine at 9 mg/kg/day administered through continuous minipump treatment for 3 days by UPLC-MS analysis; assay type: ADME, organism-based; settings: other: continuous minipump, read-out: Drug uptake; in short: as §3
[26] = Total brain to plasma partition coefficient of the compound in mdr1a-deficient mouse treated with venlafaxine at 12 mg/kg/day administered through continuous minipump treatment for 3 days; assay type: ADME, organism-based; settings: other: continuous minipump; in short: as §4
[27] = Total brain to plasma partition coefficient of the compound in wild type Sprague-Dawley rat expressing Abcb1a treated with venlafaxine at 9 mg/kg/day administered through continuous minipump treatment for 3 days; assay type: ADME, organism-based; settings: brain and plasma, other: continuous minipump; in short: as §4
[28] = Total drug level in mdr1a-deficient mouse brain treated with venlafaxine at 12 mg/kg/day administered through continuous minipump treatment for 3 days by UPLC-MS analysis; assay type: ADME, organism-based; settings: other: continuous minipump, read-out: Drug uptake; in short: as §3

## Br.CN(C)CCCC1(c2ccc(F)cc2)OCc2cc(C#N)ccc21 (configuration not stated) [CITALOPRAM HYDROBROMIDE]
[1]
  fraction unbound at 5 h, 1 µM: 0.031
[2]
  concentration at 72 h: 265 ng/g
[3]
  concentration at 72 h: 191 ng/g
[4]
  concentration at 72 h: 35 ng/mL
[5]
  fraction unbound at 5 h, 1 µM: 0.035
[6]
  concentration at 72 h: 8.8 ng/mL
[7]
  concentration at 72 h: 8.2 ng/mL
[8]
  fraction unbound at 5 h, 1 µM: 0.5
[9]
  fraction unbound at 5 h, 1 µM: 0.32
[10]
  concentration at 72 h: 27 ng/mL
[11]
  concentration at 72 h: 1200 ng/g
[12]
  concentration at 72 h: 361 ng/g

## CN(C)CC(c1ccc(O)cc1)C1(O)CCCCC1 (configuration not stated) [DESVENLAFAXINE]
[13]
  concentration at 72 h: 4.4 ng/g
[14]
  Kp at 72 h: 3.3
[15]
  Kp uu at 72 h: 0.38
[1]
  fraction unbound at 5 h, 1 µM: 0.35
[16]
  concentration at 72 h: 7.5 ng/mL
[17]
  Kp uu at 72 h: 1.2
[18]
  concentration at 72 h: 10 ng/g
[19]
  Kp at 72 h: 1.8
[20]
  concentration at 72 h: 11 ng/mL
[21]
  Kp uu at 72 h: 0.8
[22]
  concentration at 72 h: 5.7 ng/mL
[23]
  concentration at 72 h: 4.5 ng/mL
[5]
  fraction unbound at 5 h, 1 µM: 0.45
[24]
  Kp uu at 72 h: 2.4
[8]
  fraction unbound at 5 h, 1 µM: 0.89
[9]
  fraction unbound at 5 h, 1 µM: > 0.99
[25]
  concentration at 72 h: 33 ng/g
[26]
  Kp at 72 h: 5.7
[27]
  Kp at 72 h: 1
[28]
  concentration at 72 h: 40 ng/g

## CNCC(c1ccc(OC)cc1)C1(O)CCCCC1 (configuration not stated) [N-DESMETHYLVENLAFAXINE]
[13]
  concentration at 72 h: 9.3 ng/g
[14]
  Kp at 72 h: 8.9
[15]
  Kp uu at 72 h: 0.34
[1]
  fraction unbound at 5 h, 1 µM: 0.08
[16]
  concentration at 72 h: 11 ng/mL
[17]
  Kp uu at 72 h: 2
[18]
  concentration at 72 h: 25 ng/g
[19]
  Kp at 72 h: 1.5
[20]
  concentration at 72 h: 10 ng/mL
[21]
  Kp uu at 72 h: 0.29
[22]
  concentration at 72 h: 17 ng/mL
[23]
  concentration at 72 h: 6.8 ng/mL
[5]
  fraction unbound at 5 h, 1 µM: 0.16
[24]
  Kp uu at 72 h: 1.4
[8]
  fraction unbound at 5 h, 1 µM: 0.32
[9]
  fraction unbound at 5 h, 1 µM: 0.8
[25]
  concentration at 72 h: 79 ng/g
[26]
  Kp at 72 h: 7
[27]
  Kp at 72 h: 1.4
[28]
  concentration at 72 h: 77 ng/g
